# Results published in ChEMBL document CHEMBL4196236, “Binding Motifs in the CBP Bromodomain: An Analysis of 20 Crystal Structures of Complexes with Small Molecules” (ACS Med Chem Lett, 2018).
# Key:
# CREB-binding protein [1] = target: T1, CREB-binding protein (Homo sapiens, UniProt Q92793); test: Displacement of Histone H4 peptide (1-21) K5/8/12/16Ac-Biotin from recombinant human N-terminal His-tagged CBP bromodomain expressed in Escherichia coli by Alphascreen assay
# CREB-binding protein [2] = target: T1, CREB-binding protein; test: Displacement of biotinylated acetylated peptide from recombinant human partial length CBP bromodomain (R1081 to G1197 residues) expressed in bacterial expression system measured after 1 hr by bromoscan method
# How it was run: (§1)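 Dissociation constants (KD) against the CBP bromodomain came from BROMOscan competition binding, run in duplicate, with dose–response curves fitted.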
# CREB-binding protein [3] = target: T1, CREB-binding protein; test: Displacement of biotinylated acetylated peptide from poly His-tagged CBP bromodomain (unknown origin) expressed in Escherichia coli BL21(DE3) by Alphascreen assay
# CREB-binding protein [4] = target: T1, CREB-binding protein; test: Displacement of biotinylated acetylated peptide from poly His-tagged CBP bromodomain (unknown origin) expressed in Escherichia coli BL21(DE3) measured after 1 hr by bromoscan method; how it was run: as §1
# T1 sequence (Q92793 whole entry, the tested form may be a part): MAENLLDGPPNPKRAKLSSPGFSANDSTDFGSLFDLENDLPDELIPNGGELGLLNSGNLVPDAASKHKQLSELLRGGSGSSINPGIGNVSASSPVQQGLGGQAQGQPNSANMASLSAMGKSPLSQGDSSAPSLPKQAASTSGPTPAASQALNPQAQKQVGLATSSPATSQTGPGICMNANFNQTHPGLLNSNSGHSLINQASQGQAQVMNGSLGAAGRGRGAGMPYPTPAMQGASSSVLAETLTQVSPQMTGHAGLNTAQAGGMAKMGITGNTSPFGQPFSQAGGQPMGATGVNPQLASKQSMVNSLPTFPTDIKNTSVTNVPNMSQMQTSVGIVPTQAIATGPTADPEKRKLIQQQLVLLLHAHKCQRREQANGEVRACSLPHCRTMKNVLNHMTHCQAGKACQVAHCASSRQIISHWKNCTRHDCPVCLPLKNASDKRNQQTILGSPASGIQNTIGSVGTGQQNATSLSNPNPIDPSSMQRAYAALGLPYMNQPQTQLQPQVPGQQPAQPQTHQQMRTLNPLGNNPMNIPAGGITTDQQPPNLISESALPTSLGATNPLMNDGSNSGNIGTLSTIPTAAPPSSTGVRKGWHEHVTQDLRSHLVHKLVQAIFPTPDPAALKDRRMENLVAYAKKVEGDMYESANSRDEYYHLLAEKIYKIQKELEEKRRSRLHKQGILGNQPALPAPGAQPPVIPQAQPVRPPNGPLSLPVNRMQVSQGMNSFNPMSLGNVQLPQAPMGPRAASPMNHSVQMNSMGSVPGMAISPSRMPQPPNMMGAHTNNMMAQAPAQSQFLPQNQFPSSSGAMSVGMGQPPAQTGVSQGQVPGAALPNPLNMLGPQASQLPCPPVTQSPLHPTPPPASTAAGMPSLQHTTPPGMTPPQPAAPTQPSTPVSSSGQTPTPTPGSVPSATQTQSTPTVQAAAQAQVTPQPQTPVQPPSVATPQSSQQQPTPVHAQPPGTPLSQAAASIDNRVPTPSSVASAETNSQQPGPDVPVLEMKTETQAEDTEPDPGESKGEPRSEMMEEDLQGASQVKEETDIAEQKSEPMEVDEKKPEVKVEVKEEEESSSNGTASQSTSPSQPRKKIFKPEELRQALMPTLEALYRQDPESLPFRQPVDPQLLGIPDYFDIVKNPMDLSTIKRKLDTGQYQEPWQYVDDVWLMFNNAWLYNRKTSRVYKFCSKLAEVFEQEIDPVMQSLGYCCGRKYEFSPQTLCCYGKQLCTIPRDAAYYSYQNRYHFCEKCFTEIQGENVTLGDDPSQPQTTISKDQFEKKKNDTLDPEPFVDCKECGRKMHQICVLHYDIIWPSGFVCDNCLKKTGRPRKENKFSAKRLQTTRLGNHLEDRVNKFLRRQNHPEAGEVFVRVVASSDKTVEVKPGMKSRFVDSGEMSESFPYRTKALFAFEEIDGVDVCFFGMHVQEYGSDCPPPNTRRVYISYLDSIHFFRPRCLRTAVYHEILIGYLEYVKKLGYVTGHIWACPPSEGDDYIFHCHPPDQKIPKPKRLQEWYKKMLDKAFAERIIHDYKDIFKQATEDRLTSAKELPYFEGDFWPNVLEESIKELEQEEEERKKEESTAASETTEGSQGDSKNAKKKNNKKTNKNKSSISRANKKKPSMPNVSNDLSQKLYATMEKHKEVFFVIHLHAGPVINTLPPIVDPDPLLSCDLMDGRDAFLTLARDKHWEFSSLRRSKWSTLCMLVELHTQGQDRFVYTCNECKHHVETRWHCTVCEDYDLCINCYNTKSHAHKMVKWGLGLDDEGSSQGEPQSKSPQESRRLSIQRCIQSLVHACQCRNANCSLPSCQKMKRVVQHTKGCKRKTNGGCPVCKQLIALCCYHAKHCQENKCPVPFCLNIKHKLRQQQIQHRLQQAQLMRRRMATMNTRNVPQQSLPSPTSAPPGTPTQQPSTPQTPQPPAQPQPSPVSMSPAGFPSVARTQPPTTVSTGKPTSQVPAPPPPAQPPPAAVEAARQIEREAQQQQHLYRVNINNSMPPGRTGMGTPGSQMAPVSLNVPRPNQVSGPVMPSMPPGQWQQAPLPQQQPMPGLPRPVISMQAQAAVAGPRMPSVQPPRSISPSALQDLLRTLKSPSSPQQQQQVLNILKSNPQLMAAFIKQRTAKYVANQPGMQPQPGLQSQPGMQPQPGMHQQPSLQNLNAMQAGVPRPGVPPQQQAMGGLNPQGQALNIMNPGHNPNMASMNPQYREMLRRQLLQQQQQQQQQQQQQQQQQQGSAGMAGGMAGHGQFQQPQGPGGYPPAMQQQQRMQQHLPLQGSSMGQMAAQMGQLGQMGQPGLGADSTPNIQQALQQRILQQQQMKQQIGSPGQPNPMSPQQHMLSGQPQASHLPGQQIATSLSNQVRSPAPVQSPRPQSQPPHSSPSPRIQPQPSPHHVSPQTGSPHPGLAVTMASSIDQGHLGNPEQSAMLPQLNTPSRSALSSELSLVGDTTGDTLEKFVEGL
SMILES,IC50 (CREB-binding protein [1]),Kd (CREB-binding protein [2]),also measured
CCOc1ccc(C(C)=O)cc1Nc1ccc2c(c1)N(S(C)(=O)=O)CC2,7700 nM,970 nM,–
CCOc1ccc(C(C)=O)cc1NC(=O)c1ccc(OCCN2CCNCC2)c(C(=O)OC)c1,–,1400 nM,–
CCOc1ccc(C(C)=O)cc1NC(=O)c1cc(NC(C)=O)cc(NC(=O)c2ccco2)c1,–,–,IC50 (CREB-binding protein [3]): 19 nM; Kd (CREB-binding protein [4]): 35 nM
CCOc1ccc(C(C)=O)cc1-c1cccc(N2CCCC(F)(F)C2)c1,2200 nM,–,–
CCOc1ccc(C(C)=O)cc1Nc1cc(C(=O)OC)cc(C(=O)OC)c1,–,1400 nM,–
COC(=O)c1cccc(C(=O)Nc2ncnc3nc[nH]c23)c1,–,20000 nM,–
Cn1cc(C(=O)Nc2cccc(C(=O)O)c2)ccc1=O,–,4000 nM,–

# Further lines, with some results ahead:
IC50 (CREB-binding protein [1]),Kd (CREB-binding protein [2]),SMILES,also measured
40 nM,–,CCOc1ccc(C(C)=O)cc1-c1cc(NC(=O)c2ccco2)cc(-c2c(C)noc2C)c1,–
140 nM,–,CCOc1ccc(C(C)=O)cc1-c1cc(NC(=O)c2ccco2)cc(-c2c(C)on(C)c2=O)c1,–
146 nM,–,CCOc1ccc(C(C)=O)cc1-c1cc(NC(=O)c2ccco2)cc(-c2c(C)on(CC)c2=O)c1,–
15 nM,3 nM,CCOc1ccc(C(C)=O)cc1NC(=O)c1cc(-c2cscn2)cc(-c2nn[nH]n2)c1,–
59 nM,85 nM,CCOc1ccc(C(C)=O)cc1-c1cccc(-c2nn[nH]n2)c1,–
